Measurements: ChEMBL document CHEMBL1144690, “Isolation of cytotoxic metabolites from targeted peruvian amazonian medicinal plants” (2008)
≈ marks a conversion by molar mass, not a printed value. Calls of active or inactive are those of the source. No cut-off for these calls is given here.

What was measured:
M14 = assay: Cytotoxicity against human M14 cells; assay type: functional
Summary of the method: (§1)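 Cells in 96-well plates exposed to serial dilutions of test sample (maximum 62.5 µg/mL for crude extract and fractions) or solvent-dilution controls for 48 h at 37 °C. Growth measured colorimetrically by sulforhodamine B staining, with percent inhibition taken against controls. GI50 is the concentration giving 50% absorbance reduction versus solvent controls, obtained by linear regression.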

PC-3 = assay: Cytotoxicity against human PC3 cells; assay type: functional; summary of the method: as §1
MCF7 = assay: Cytotoxicity against human MCF7 cells; assay type: functional; summary of the method: as §1
Vero = assay: Cytotoxicity against african green monkey Vero cells; assay type: functional; conditions: Chlorocebus sabaeus; summary of the method: as §1
[1] = test system: Mycobacterium tuberculosis; assay: Antimicrobial activity against Mycobacterium tuberculosis H37Rv at 25 ug/ml; assay type: functional, organism-based
HT-29 = assay: Cytotoxicity against human HT29 cells; assay type: functional; summary of the method: as §1
K562 = assay: Cytotoxicity against human K562 cells; assay type: functional; summary of the method: as §1
DU-145 = assay: Cytotoxicity against human DU145 cells; assay type: functional; summary of the method: as §1
NCI-H460 = assay: Cytotoxicity against human H460 cells; assay type: functional; summary of the method: as §1
ME-180 = assay: Cytotoxicity against human ME180 cells; assay type: functional; summary of the method: as §1
[2] = test system: Mycobacterium tuberculosis; assay: Antimicrobial activity against Mycobacterium tuberculosis H37Rv; assay type: functional
Summary of the method: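 Tetrazolium microplate assay (TEMA) run in vitro against the drug-sensitive M. tuberculosis H37Rv strain.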

SMILES	GI50 (M14)	GI50 (PC-3)	GI50 (MCF7)	GI50 (Vero)	Activity [1]	GI50 (HT-29)	GI50 (K562)	GI50 (DU-145)	GI50 (NCI-H460)	GI50 (ME-180)	MIC [2]
COc1ccc(CCC(=O)c2c(O)cc(O)cc2OC)cc1	40.3 µg/mL (≈ 133 µM)	46.3 µg/mL (≈ 153 µM)	22.9 µg/mL (≈ 75.7 µM)	40.4 µg/mL (≈ 134 µM)	inactive	35.5 µg/mL (≈ 117 µM)	7.4 µg/mL (≈ 24.5 µM)	41.7 µg/mL (≈ 138 µM)	44.7 µg/mL (≈ 148 µM)		
Cc1cc(O)c2c(c1)C(=O)c1ccc(O)c(O)c1C2=O	13.6 µg/mL (≈ 50.3 µM)	8.7 µg/mL (≈ 32.2 µM)	7.3 µg/mL (≈ 27 µM)		inactive	6.5 µg/mL (≈ 24.1 µM)	12.5 µg/mL (≈ 46.3 µM)	7.9 µg/mL (≈ 29.2 µM)	4.8 µg/mL (≈ 17.8 µM)	13.2 µg/mL (≈ 48.8 µM)	
COc1cc(O)cc(O)c1C(=O)CCc1ccc2c(c1)OCO2	23.4 µg/mL (≈ 74 µM)	24.5 µg/mL (≈ 77.5 µM)	18.9 µg/mL (≈ 59.8 µM)	28.4 µg/mL (≈ 89.8 µM)	inactive	27.6 µg/mL (≈ 87.3 µM)	8.4 µg/mL (≈ 26.6 µM)	22.4 µg/mL (≈ 70.8 µM)	27.4 µg/mL (≈ 86.6 µM)		
C=C(C)[C@@H]1CC[C@]2(C(=O)O)CC[C@]3(C)[C@H](CC[C@@H]4[C@@]5(C)CC[C@H](O)C(C)(C)[C@@H]5CC[C@]43C)[C@@H]12 [BETULINIC ACID]	32.6 µg/mL (≈ 71.4 µM)	31.3 µg/mL (≈ 68.5 µM)	> 62.5 µg/mL	30.6 µg/mL (≈ 67 µM)	inactive	30.9 µg/mL (≈ 67.7 µM)	10.8 µg/mL (≈ 23.6 µM)	35.3 µg/mL (≈ 77.3 µM)	29.7 µg/mL (≈ 65 µM)	27.8 µg/mL (≈ 60.9 µM)	
C/C=C1/CN2CC[C@@]34c5ccccc5N5/C=C6/[C@H]7C[C@@H]8N(CC[C@@]89c8ccccc8N(/C=C(/[C@H]1C[C@H]23)[C@H]54)[C@@H]69)C/C7=C/C [BISNORDIHYDROTOXIFERINE]	1.6 µg/mL (≈ 2.89 µM)	2.1 µg/mL (≈ 3.8 µM)	2 µg/mL (≈ 3.62 µM)	2.7 µg/mL (≈ 4.88 µM)		> 1 µg/mL	< 1 µg/mL	4.5 µg/mL (≈ 8.14 µM)	1.6 µg/mL (≈ 2.89 µM)	1.9 µg/mL (≈ 3.44 µM)	12.5 µg/mL (≈ 22.6 µM)
Cc1cc(O)c2c(c1)C(=O)c1cccc(O)c1C2=O [CHRYSOPHANOL]	> 62.5 µg/mL	> 62.5 µg/mL	> 62.5 µg/mL	> 62.5 µg/mL	inactive	> 62.5 µg/mL	> 62.5 µg/mL	> 62.5 µg/mL	> 62.5 µg/mL	> 62.5 µg/mL	
C[C@]12C=C[C@@]3(CC[C@H]4[C@@](C)(CCC[C@@]4(C)C(=O)O)[C@@H]3CC1)C2 [MONOGINOIC ACID]							> 62.5 µg/mL				
CCCCCCCCCCCCCC(=O)O[C@@H]1[C@@H](C)[C@@]2(O)[C@@H](C=C(CO)C[C@]3(O)C(=O)C(C)=C[C@@H]23)[C@@H]2C(C)(C)[C@]12OC(C)=O [PHORBOL MYRISTATE ACETATE]							0.00012 µg/mL				
